In ChEMBL document CHEMBL5058577, “EUbOPEN Chemogenomics Library 2 (Multiplex)” (2022):

Tested on: HEK-293T
Assay: Multiplex assay against HEK293T
Assay type: toxicity, cell-based
Conditions: human
How it was run: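 Live cells were stained at seeding with Hoechst33342, BioTracker Green Microtubule Cytoskeleton Dye, MitoTracker Red and Annexin V Alexa Fluor 680. Following compound addition, they were imaged on a CQ1 microscope at 37°C and 5% CO2 and gated by CellPathfinder machine learning into Hoechst high-intensity objects or normal cells, with normal cells split into healthy, pyknosed or fragmented nuclei and pyknosed cells into mitotic or apoptotic. Tubulin, mitochondrial-mass and membrane-permeability phenotypes are per cents of healthy-nucleus cells.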

[1] = 12 h, 1 µM, compound concentration 1 uM, replicate 1
[2] = 12 h, 1 µM, compound concentration 1 uM, replicate 2
[3] = 12 h, 10 µM, compound concentration 10 uM, replicate 1
[4] = 12 h, 10 µM, compound concentration 10 uM, replicate 2
[5] = 24 h, 1 µM, compound concentration 1 uM, replicate 1
[6] = 24 h, 1 µM, compound concentration 1 uM, replicate 2
[7] = 24 h, 10 µM, compound concentration 10 uM, replicate 1
[8] = 24 h, 10 µM, compound concentration 10 uM, replicate 2
[9] = 48 h, 1 µM, compound concentration 1 uM, replicate 1
[10] = 48 h, 1 µM, compound concentration 1 uM, replicate 2
[11] = 48 h, 10 µM, compound concentration 10 uM, replicate 1
[12] = 48 h, 10 µM, compound concentration 10 uM, replicate 2

CN(C)c1ccnc2sc3c(=O)n(N4CCCCCC4)cnc3c12
Population Apoptotic (%) [1]: 45% | Population Fragmented Nuclei (%) [1]: 9% | Population Healthy Nuclei (%) [1]: 76% | Population Hoechst High Intensity Objects (%) [1]: 4% | Population Membrane Permeable-Phenotype (%) [1]: 1% | Population Mitochondria Different-Phenotype (%) [1]: 50% | Population Mitotic Cells (%) [1]: 54% | Population Normal (%) [1]: 95% | Population Pyknosed Nuclei (%) [1]: 13% | Population Tubulin-Different-Phenotype (%) [1]: 43% | Total Cell Count [1]: 360 | Population Apoptotic (%) [2]: 51% | Population Fragmented Nuclei (%) [2]: 5% | Population Healthy Nuclei (%) [2]: 82% | Population Hoechst High Intensity Objects (%) [2]: 8% | Population Membrane Permeable-Phenotype (%) [2]: 0% | Population Mitochondria Different-Phenotype (%) [2]: 67% | Population Mitotic Cells (%) [2]: 48% | Population Normal (%) [2]: 91% | Population Pyknosed Nuclei (%) [2]: 12% | Population Tubulin-Different-Phenotype (%) [2]: 25% | Total Cell Count [2]: 335 | Population Apoptotic (%) [3]: 36% | Population Fragmented Nuclei (%) [3]: 4% | Population Healthy Nuclei (%) [3]: 81% | Population Hoechst High Intensity Objects (%) [3]: 10% | Population Membrane Permeable-Phenotype (%) [3]: 0% | Population Mitochondria Different-Phenotype (%) [3]: 78% | Population Mitotic Cells (%) [3]: 63% | Population Normal (%) [3]: 89% | Population Pyknosed Nuclei (%) [3]: 14% | Population Tubulin-Different-Phenotype (%) [3]: 79% | Total Cell Count [3]: 387 | Population Apoptotic (%) [4]: 59% | Population Fragmented Nuclei (%) [4]: 9% | Population Healthy Nuclei (%) [4]: 72% | Population Hoechst High Intensity Objects (%) [4]: 13% | Population Mitochondria Different-Phenotype (%) [4]: 76% | Population Mitotic Cells (%) [4]: 40% | Population Normal (%) [4]: 86% | Population Pyknosed Nuclei (%) [4]: 17% | Population Tubulin-Different-Phenotype (%) [4]: 59% | Total Cell Count [4]: 308 | Population Apoptotic (%) [5]: 30% | Population Fragmented Nuclei (%) [5]: 10% | Population Healthy Nuclei (%) [5]: 76% | Population Hoechst High Intensity Objects (%) [5]: 4% | Population Membrane Permeable-Phenotype (%) [5]: 1% | Population Mitochondria Different-Phenotype (%) [5]: 27% | Population Mitotic Cells (%) [5]: 70% | Population Normal (%) [5]: 95% | Population Pyknosed Nuclei (%) [5]: 12% | Population Tubulin-Different-Phenotype (%) [5]: 24% | Total Cell Count [5]: 510 | Population Apoptotic (%) [6]: 25% | Population Fragmented Nuclei (%) [6]: 7% | Population Healthy Nuclei (%) [6]: 84% | Population Hoechst High Intensity Objects (%) [6]: 5% | Population Membrane Permeable-Phenotype (%) [6]: 0% | Population Mitochondria Different-Phenotype (%) [6]: 51% | Population Mitotic Cells (%) [6]: 74% | Population Normal (%) [6]: 94% | Population Pyknosed Nuclei (%) [6]: 7% | Population Tubulin-Different-Phenotype (%) [6]: 22% | Total Cell Count [6]: 470 | Population Apoptotic (%) [7]: 42% | Population Fragmented Nuclei (%) [7]: 7% | Population Healthy Nuclei (%) [7]: 76% | Population Hoechst High Intensity Objects (%) [7]: 8% | Population Membrane Permeable-Phenotype (%) [7]: 0% | Population Mitochondria Different-Phenotype (%) [7]: 80% | Population Mitotic Cells (%) [7]: 57% | Population Normal (%) [7]: 91% | Population Pyknosed Nuclei (%) [7]: 16% | Population Tubulin-Different-Phenotype (%) [7]: 71% | Total Cell Count [7]: 428 | Population Apoptotic (%) [8]: 66% | Population Fragmented Nuclei (%) [8]: 10% | Population Healthy Nuclei (%) [8]: 74% | Population Hoechst High Intensity Objects (%) [8]: 13% | Population Mitochondria Different-Phenotype (%) [8]: 75% | Population Mitotic Cells (%) [8]: 33% | Population Normal (%) [8]: 86% | Population Pyknosed Nuclei (%) [8]: 15% | Population Tubulin-Different-Phenotype (%) [8]: 53% | Total Cell Count [8]: 359 | Population Apoptotic (%) [9]: 27% | Population Fragmented Nuclei (%) [9]: 13% | Population Healthy Nuclei (%) [9]: 78% | Population Hoechst High Intensity Objects (%) [9]: 2% | Population Membrane Permeable-Phenotype (%) [9]: 0% | Population Mitochondria Different-Phenotype (%) [9]: 23% | Population Mitotic Cells (%) [9]: 72% | Population Normal (%) [9]: 97% | Population Pyknosed Nuclei (%) [9]: 7% | Population Tubulin-Different-Phenotype (%) [9]: 14% | Total Cell Count [9]: 721 | Population Apoptotic (%) [10]: 20% | Population Fragmented Nuclei (%) [10]: 11% | Population Healthy Nuclei (%) [10]: 82% | Population Hoechst High Intensity Objects (%) [10]: 3% | Population Membrane Permeable-Phenotype (%) [10]: 2% | Population Mitochondria Different-Phenotype (%) [10]: 31% | Population Mitotic Cells (%) [10]: 80% | Population Normal (%) [10]: 96% | Population Pyknosed Nuclei (%) [10]: 6% | Population Tubulin-Different-Phenotype (%) [10]: 15% | Total Cell Count [10]: 663 | Population Apoptotic (%) [11]: 70% | Population Fragmented Nuclei (%) [11]: 15% | Population Healthy Nuclei (%) [11]: 72% | Population Hoechst High Intensity Objects (%) [11]: 8% | Population Membrane Permeable-Phenotype (%) [11]: 0% | Population Mitochondria Different-Phenotype (%) [11]: 66% | Population Mitotic Cells (%) [11]: 29% | Population Normal (%) [11]: 91% | Population Pyknosed Nuclei (%) [11]: 12% | Population Tubulin-Different-Phenotype (%) [11]: 54% | Total Cell Count [11]: 497 | Population Apoptotic (%) [12]: 57% | Population Fragmented Nuclei (%) [12]: 11% | Population Healthy Nuclei (%) [12]: 75% | Population Hoechst High Intensity Objects (%) [12]: 6% | Population Mitochondria Different-Phenotype (%) [12]: 63% | Population Mitotic Cells (%) [12]: 42% | Population Normal (%) [12]: 93% | Population Tubulin-Different-Phenotype (%) [12]: 45% | Total Cell Count [12]: 450
